Laboratory results reported in ChEMBL document CHEMBL4251712, “Mbandakamine-Type Naphthylisoquinoline Dimers and Related Alkaloids from the Central African Liana Ancistrocladus ealaensis with Antiparasitic and Antileukemic Activities” (J Nat Prod, 2018).
Active and inactive are the calls of the source. The calls are words filed in the database; no cut-off is given here.

Columns and labels:
Trypanosoma cruzi = test: […] activity against Trypanosoma cruzi Tulahuen C4 infected in rat L6 cells after 96 hrs by CPRG/Nonidet reagent based photometric analysis; assay type: functional, organism-based; settings: for IC50: Tulahuen C4, L6, 96 h
How it was run: (§1)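 IC50 values are means of two independent assays, individual values differing by less than a factor of 2.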

L6 = test: Cytotoxicity against rat L6 cells after 72 hrs by Alamar blue assay; assay type: cell-based; settings: L6, 72 h; how it was run: as §1
[1] = tested on: Trypanosoma brucei rhodesiense; test: […] activity against Trypanosoma brucei rhodesiense STIB 900 trypomastigote after 72 hrs by Alamar blue assay; assay type: functional, organism-based; settings: for IC50: STIB 900, 72 h; how it was run: as §1
Plasmodium falciparum [2] = test: Antiplasmodial activity against chloroquine and pyrimethamine-resistant Plasmodium falciparum K1 assessed as reduction in [3H]-hypoxanthine incorporation pretreated for 48 hrs followed by [3H]-hypoxanthine addition measured after 24 hrs by liquid scintillation counting method; assay type: functional, organism-based
How it was run: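 IC50 against the K1 strain taken as the mean of two independent assays, with individual values differing by a factor of less than 2.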

[3] = Selectivity index, ratio of IC50 for rat L6 cells to IC50 for chloroquine-sensitive Plasmodium falciparum NF54; assay type: toxicity; settings: read-out: Ratio IC50
How it was run: (§2)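 Selectivity index is the L6-cell IC50 divided by the P. falciparum IC50 for the matching strain (K1 or NF54). Each IC50 is the mean of two independent assays, with individual values differing by a factor of less than 2.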

CCRF-CEM [4] = test: Antileukemic activity against human CCRF-CEM cells after 24 to 48 hrs by resazurin dye based fluorescence assay; assay type: functional, cell-based
How it was run: (§3)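 Leukemia cells treated with compounds across 0.001 to 100 μM, doxorubicin as reference drug; viability read by resazurin assay. Values are means with standard deviation of three independent experiments, each with six parallel measurements.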

ADR5000 cell line [5] = test: Antileukemic activity against human CEM/ADR5000 cells after 24 to 48 hrs by resazurin dye based fluorescence assay; assay type: functional, cell-based; how it was run: as §3
[6] = Resistance index, ratio of IC50 for human CEM/ADR5000 cells to IC50 for human CCRF-CEM cells; assay type: functional
How it was run: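 Degree of resistance calculated as IC50 for CEM/ADR5000 divided by IC50 for CCRF-CEM; IC50s from resazurin viability assay after treatment at 0.001 to 100 μM, three independent experiments of six parallels each.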

Leishmania donovani = test: […] activity against Leishmania donovani MHOM-ET-67/L82 axenic amastigotes after 72 hrs by Alamar blue assay; assay type: functional, organism-based; settings: for IC50: MHOM-ET-67/L82, 72 h; how it was run: as §1
Plasmodium falciparum [7] = test: Antiplasmodial activity against chloroquine-sensitive Plasmodium falciparum NF54 assessed as reduction in [3H]-hypoxanthine incorporation pretreated for 48 hrs followed by [3H]-hypoxanthine addition measured after 24 hrs by liquid scintillation counting method; assay type: functional, organism-based
[8] = Selectivity index, ratio of IC50 for rat L6 cells to IC50 for chloroquine and pyrimethamine-resistant Plasmodium falciparum K1; assay type: toxicity; settings: read-out: Ratio IC50; how it was run: as §2
ADR5000 cell line [9] = test: Antileukemic activity against human CEM/ADR5000 cells assessed as reduction in cell viability at 0.001 to 100 uM after 24 to 48 hrs by resazurin dye based fluorescence assay relative to control
CCRF-CEM [10] = test: Antileukemic activity against human CCRF-CEM cells assessed as reduction in cell viability at 0.001 to 100 uM after 24 to 48 hrs by resazurin dye based fluorescence assay relative to control
Plasmodium falciparum [11] = test: Antiplasmodial activity against Plasmodium falciparum NF54; assay type: functional, organism-based; how it was run: as §1

Compound | IC50 (Trypanosoma cruzi) | IC50 (L6) | IC50 [1] | IC50 (Plasmodium falciparum [2]) | selectivity ratio [3] | IC50 (Leishmania donovani) | IC50 (Plasmodium falciparum [7]) | selectivity ratio [8] | Activity [1] | Activity (Plasmodium falciparum [2]) | Activity (Trypanosoma cruzi) | Activity (Leishmania donovani) | Activity (Plasmodium falciparum [7]) | other results
O=C(Cn1ccnc1[N+](=O)[O-])NCc1ccccc1 [BENZNIDAZOLE] | 3.56 µM |  |  |  |  |  |  |  |  |  |  |  |  | 
COc1cc([C@@H]2c3cc4c(cc3[C@H](O)[C@H]3COC(=O)[C@H]23)OCO4)cc(OC)c1OC [PODOFILOX] |  | 0.041 µM |  |  |  |  |  |  |  |  |  |  |  | 
COc1cc(O)c(-c2cc(-c3c(C)cc(O)c4c(OC)ccc(-c5c(O)cc(OC)c6c5C[C@@H](C)N[C@@H]6C)c34)c(O)c3c(OC)cc(C)cc23)c2c1[C@H](C)N[C@H](C)C2 | 41.8 µM | 15.9 µM | 1.8 µM | 0.064 µM | 339 | > 100 µM | 0.047 µM | 249 |  |  |  |  |  | IC50 (CCRF-CEM [4]): 1.5 µM; IC50 (ADR5000 cell line [5]): 27.7 µM; Ratio IC50 [6]: 18.5
COc1cc(O)cc2c1C(C)=N[C@@H](C)C2 |  |  |  |  |  |  |  |  | inactive | inactive | inactive | inactive | inactive | 
COc1cc(O)c(-c2ccc(OC)c3c(O)cc(C)c(-c4cc(-c5c(O)cc(OC)c6c5C[C@@H](C)N[C@H]6C)c5cc(C)cc(OC)c5c4O)c23)c2c1C(C)=N[C@H](C)C2 |  | 8.87 µM | 4.1 µM | 0.126 µM | 26.3 | > 100 µM | 0.337 µM | 70.4 |  |  |  |  |  | IC50 (CCRF-CEM [4]): 2.96 µM; IC50 (ADR5000 cell line [5]): 19 µM; Ratio IC50 [6]: 6.4
COc1cc(OC)c(-c2ccc(O)c3c(OC)cc(C)cc23)c2c1C(C)=N[C@@H](C)C2 | 43.4 µM | 101 µM | 1.46 µM | 1.06 µM | 37.5 | 13.4 µM | 2.69 µM | 95.3 |  |  |  |  |  | Activity (ADR5000 cell line [9]): <20%; Activity (CCRF-CEM [10]): <20%
COc1cc(O)c2c(c1)C[C@H](C)N=C2C |  |  |  |  |  |  |  |  | inactive | inactive | inactive | inactive | inactive | 
COc1cc(C)cc2c(-c3c(O)cc(O)c4c3C[C@@H](C)N[C@H]4C)ccc(O)c12 | 237 µM | 79.1 µM | 15.3 µM | 12.9 µM | 7.95 | 26.4 µM | 9.94 µM | 6.13 |  |  |  |  |  | 
COc1cc(O)c2c(c1)C[C@H](C)N[C@@H]2C |  |  |  |  |  |  |  |  | inactive | inactive | inactive | inactive | inactive | 
COc1cc(O)c2c(c1)C[C@H](C)N[C@H]2C |  |  |  |  |  |  |  |  | inactive | inactive | inactive | inactive | inactive | 
COc1cc(OC)c2c(c1-c1ccc(O)c3c(OC)cc(C)cc13)C[C@H](C)N[C@H]2C [ANCISTROEALAINE B] | 32.5 µM | 77.8 µM | 3.85 µM | 0.76 µM | 44.7 | 37.9 µM | 1.74 µM | 102 |  |  |  |  |  | 
COc1cc(C)cc2c(-c3c(O)cc(O)c4c3C[C@@H](C)N[C@@H]4C)ccc(O)c12 [KORUPENSAMINE A] |  |  |  |  |  |  |  |  |  |  |  |  |  | IC50 (Plasmodium falciparum [11]): 0.82 µM
COc1cc(O)c(-c2cc(-c3c(C)cc(O)c4c(OC)ccc(-c5c(O)cc(OC)c6c5C[C@@H](C)N[C@@H]6C)c34)c(O)c3c(OC)cc(C)cc23)c2c1[C@@H](C)N[C@H](C)C2 |  |  |  |  |  |  | 0.13 µM |  |  |  |  |  |  | IC50 (CCRF-CEM [4]): 7.4 µM; IC50 (ADR5000 cell line [5]): 23.9 µM; Ratio IC50 [6]: 3.2
